Data as given in ChEMBL document CHEMBL3621047, “Quaternary Indolizidine and Indolizidone Iminosugars as Potential Immunostimulating and Glycosidase Inhibitory Agents: Synthesis, Conformational Analysis, Biological Activity, and Molecular Docking Study” (J Med Chem, 2015).
Active and inactive are the calls of the source. The calls are words filed in the database; no cut-off is given here.

How the values were obtained:
[1] = system: Splenocyte; assay: Immunostimulating activity in Swiss albino mouse Splenocytes assessed as increase in IL-6 secretion at 5 uM by ELISA in presence of 10 uM ConA relative to control; assay type: functional
Method in brief: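 Supernatants came from splenocytes (2 × 10^6/well) treated with Con A 10 μM plus compound at 5 μM. IL-6 was measured by ELISA: samples 2 h at 37 °C, biotinylated antibody 1 h, then streptavidin–HRP and substrate developed in the dark. Read at 550 nm with 450 nm correction and quantified from an IL-6 standard curve; mean ± SEM, n = 5.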

[2] = system: Splenocyte; assay: Immunostimulating activity in Swiss albino mouse Splenocytes assessed as increase in ConA-induced IFN-gamma secretion at 5 uM by ELISA; assay type: functional, cell-based
Method in brief: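 Splenocyte supernatants (2 × 10^6 cells/well) were collected after 24 h stimulation with Con A 10 μM alone or with compound at 5 μM. Unstimulated cells served as control. IFN-γ was quantified by sandwich ELISA; mean ± SEM, n = 5.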

[3] = Inhibition of aspergillus niger alpha-galactosidase using 10 mM p-nitrophenyl-alpha-D-galactopyranoside as substrate
Method in brief: (§1)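 Enzyme (0.1 U/cm3; A. niger α-galactosidase or bovine liver β-galactosidase) was preincubated with inhibitor for 1 h at 37 °C. Substrate was 10 mM p-nitrophenyl α- or β-D-galactopyranoside in 200 mM sodium acetate, reacted 10 min at 37 °C. The reaction was stopped with 200 mM borate pH 9.8 and released p-nitrophenol read at 420 nm. Ki came from Lineweaver–Burk plots; values are the average of five assays.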

[4] = molecular target: T1, Beta-galactosidase (Bos taurus, UniProt Q58D55); assay: Inhibition of bovine liver beta-galactosidase using 10 mM p-nitrophenyl-beta-D-galactopyranoside as substrate; method in brief: as §1
T1 sequence (Q58D55 whole entry): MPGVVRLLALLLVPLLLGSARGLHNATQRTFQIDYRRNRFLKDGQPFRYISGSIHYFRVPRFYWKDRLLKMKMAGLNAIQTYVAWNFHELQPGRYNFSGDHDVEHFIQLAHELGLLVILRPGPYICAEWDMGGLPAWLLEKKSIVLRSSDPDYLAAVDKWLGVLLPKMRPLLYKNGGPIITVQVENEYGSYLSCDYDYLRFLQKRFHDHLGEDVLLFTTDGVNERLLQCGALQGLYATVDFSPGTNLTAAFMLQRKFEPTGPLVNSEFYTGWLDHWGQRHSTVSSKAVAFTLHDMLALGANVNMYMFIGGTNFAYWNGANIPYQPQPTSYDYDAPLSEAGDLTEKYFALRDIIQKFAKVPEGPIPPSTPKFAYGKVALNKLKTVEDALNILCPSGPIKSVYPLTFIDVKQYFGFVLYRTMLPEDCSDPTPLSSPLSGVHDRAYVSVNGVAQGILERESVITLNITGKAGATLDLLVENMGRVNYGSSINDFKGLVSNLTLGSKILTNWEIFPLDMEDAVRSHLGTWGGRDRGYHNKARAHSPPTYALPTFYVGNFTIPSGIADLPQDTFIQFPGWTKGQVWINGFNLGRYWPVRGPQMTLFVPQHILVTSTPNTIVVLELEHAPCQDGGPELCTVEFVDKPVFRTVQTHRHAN

[5] = molecular target: T2, Alpha-mannosidase (Canavalia ensiformis) (UniProt C0HJB3); assay: Inhibition of jack bean alpha-mannosidase at 1 mM using 10 mM p-nitrophenyl-alpha-D-mannopyranoside as substrate
T2 sequence (whole entry): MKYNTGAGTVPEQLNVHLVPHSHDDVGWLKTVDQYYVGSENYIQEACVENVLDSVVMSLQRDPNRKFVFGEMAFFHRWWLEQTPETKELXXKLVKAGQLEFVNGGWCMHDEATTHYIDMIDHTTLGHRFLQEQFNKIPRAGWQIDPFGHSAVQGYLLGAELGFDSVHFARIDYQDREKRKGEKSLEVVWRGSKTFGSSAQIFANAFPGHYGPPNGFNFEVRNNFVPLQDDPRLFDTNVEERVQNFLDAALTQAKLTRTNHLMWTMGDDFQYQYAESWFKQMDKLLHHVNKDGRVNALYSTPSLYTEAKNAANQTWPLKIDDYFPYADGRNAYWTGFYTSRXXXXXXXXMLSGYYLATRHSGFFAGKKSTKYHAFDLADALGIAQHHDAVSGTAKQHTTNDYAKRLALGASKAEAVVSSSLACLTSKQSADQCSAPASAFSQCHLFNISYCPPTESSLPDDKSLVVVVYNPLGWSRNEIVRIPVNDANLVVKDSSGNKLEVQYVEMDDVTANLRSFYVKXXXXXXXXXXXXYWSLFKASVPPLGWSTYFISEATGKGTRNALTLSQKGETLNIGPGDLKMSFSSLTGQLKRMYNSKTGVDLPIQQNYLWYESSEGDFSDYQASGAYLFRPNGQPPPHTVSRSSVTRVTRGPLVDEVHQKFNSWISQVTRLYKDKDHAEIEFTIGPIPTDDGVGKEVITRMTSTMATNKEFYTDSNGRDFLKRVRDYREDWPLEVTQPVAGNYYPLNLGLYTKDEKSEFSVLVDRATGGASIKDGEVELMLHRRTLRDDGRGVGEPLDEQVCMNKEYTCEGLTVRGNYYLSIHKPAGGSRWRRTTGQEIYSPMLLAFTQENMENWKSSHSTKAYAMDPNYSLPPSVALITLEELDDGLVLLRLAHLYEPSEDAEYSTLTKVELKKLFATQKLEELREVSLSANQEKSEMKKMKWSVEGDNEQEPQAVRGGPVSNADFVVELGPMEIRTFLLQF
Method in brief: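 Jack bean α-mannosidase (0.1 U/cm3) was preincubated with inhibitor for 1 h at 37 °C. Substrate was 10 mM p-nitrophenyl α-D-mannopyranoside in 100 mM citrate pH 4.5, reacted 10 min at 37 °C. The reaction was stopped with 200 mM borate pH 9.8 and absorbance read at 420 nm. Ki came from Lineweaver–Burk plots; average of five assays. NI means under 50% inhibition at 1 mM.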

[6] = Cytotoxicity against Swiss albino mouse Splenocytes assessed as cell proliferation at 0.5 to 5 uM after 72 hrs by MTT assay; assay type: cell-based; details: splenocyte
Method in brief: (§2)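 Swiss albino mouse splenocytes (2 × 10^6 cells/well) were treated with Con A alone or with test samples at final 0.5, 1, 2.5 and 5 μM. Con A is given as final 10 μg/mL in methods and 10 μM in text. Cells were held 72 h at 37 °C, 5% CO2, in RPMI with 10% FCS, then read by MTT. Values are % of Con A-treated cells (100%), mean ± SEM, n = 5.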

[7] = system: Splenocyte; assay: Immunostimulating activity in Swiss albino mouse Splenocytes assessed as decrease in ConA-induced IL-4 secretion at 5 uM by ELISA; assay type: functional
[8] = system: Splenocyte; assay: Immunostimulating activity in Swiss albino mouse Splenocytes assessed as increase in ConA-induced cell proliferation upto 5 uM after 72 hrs by MTT assay; assay type: functional, cell-based
Method in brief: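 Splenocytes (2 × 10^6/well) from Swiss albino mice were treated with Con A (methods give final 10 μg/mL; results give 10 μM), alone or with compound at final 0.5, 1, 2.5 and 5 μM. Incubation was 72 h at 37 °C, 5% CO2, in RPMI with 10% FCS. Readout by MTT, expressed as % of Con A-treated cells (100%); mean ± SEM, n = 5.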

[9] = system: Oryza sativa; assay: Inhibition of rice alpha-glucosidase at 1 mM using 10 mM p-nitrophenyl-alpha-D-glucopyranoside as substrate
Method in brief: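 Rice α-glucosidase (0.1 U cm−3) was preincubated with compound 1 h at 37 °C. Reaction used 10 mM p-nitrophenyl-α-D-glucopyranoside in 100 mM phosphate pH 6.8, 10 min at 37 °C, stopped with 0.1 M Na2CO3. p-Nitrophenol was read at 420 nm. NI means no 50% inhibition at 1 mM. Ki came from Lineweaver–Burk plots. Average of five assays.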

[10] = Inhibition of bovine liver beta-glucosidase using 10 mM p-nitrophenyl-[…]-D-glucopyranoside as substrate; design: species or system Bos taurus
[11] = system: Splenocyte; assay: Immunostimulating activity in Swiss albino mouse Splenocytes assessed as ConA-induced cell proliferation > 5 uM after 72 hrs by MTT assay; assay type: functional, cell-based
[12] = system: Splenocyte; assay: Immunostimulating activity in Swiss albino mouse Splenocytes assessed as increase in IL-6 secretion at 2.5 uM by ELISA in presence of 10 uM ConA relative to control; assay type: functional
Method in brief: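 Splenocytes (2 × 10^6 cells/well) were stimulated with 10 μM Con A plus compound (2.5 or 5 μM). Supernatant IL-6 was measured by sandwich ELISA: sample 2 h at 37 °C, biotinylated antibody 1 h, streptavidin–HRP, then substrate in the dark. Absorbance was read at 550 nm with 450 nm correction against an IL-6 standard curve. Mean ± SEM, n = 5.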

[13] = system: Splenocyte; assay: Immunostimulating activity in Swiss albino mouse Splenocytes assessed as increase in ConA-induced IFN-gamma secretion at 2.5 uM by ELISA; assay type: functional, cell-based
Method in brief: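 IFN-γ was measured by ELISA in supernatants of splenocytes (2 × 10^6 cells/well). Cells were unstimulated, stimulated with Con A (10 μM), or given Con A plus compound (2.5 or 5 μM) for 24 h. Mean ± SEM, n = 5.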

[14] = system: Splenocyte; assay: Immunostimulating activity in Swiss albino mouse Splenocytes assessed as increase in ConA-induced cell proliferation upto 2.5 uM after 72 hrs by MTT assay; assay type: functional, cell-based; method in brief: as §2
[15] = molecular target: T3, Alpha-mannosidase (Canavalia ensiformis, UniProt C0HJB3); assay: Inhibition of jack bean alpha-mannosidase using 10 mM p-nitrophenyl-alpha-D-mannopyranoside as substrate
T3 sequence (C0HJB3 whole entry): T2 sequence (whole entry)
Method in brief: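 Jack bean α-mannosidase (0.1 U cm−3) was preincubated with compound 1 h at 37 °C. Reaction used 10 mM p-nitrophenyl-α-D-mannopyranoside in 100 mM citrate pH 4.5, 10 min at 37 °C, stopped with 200 mM borate pH 9.8. Read at 420 nm. IC50 and Ki were determined, Ki from Lineweaver–Burk double-reciprocal plots. Mean of five assays.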

[16] = system: Splenocyte; assay: Immunostimulating activity in Swiss albino mouse Splenocytes assessed as decrease in ConA-induced IL-4 secretion at 2.5 uM by ELISA; assay type: functional
Method in brief: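 Supernatants came from Con A-stimulated splenocytes (2 × 10^6 cells/well) with compound at 2.5 or 5 μM. They were spun 2000g for 5 min and stored at −70 °C. IL-4 was measured by ELISA: sample 2 h at 37 °C, then peroxidase conjugate 1 h, substrate developed in the dark. Absorbance was read at 550 nm with 450 nm correction and quantified from an IL-4 standard curve. n = 5.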

OC[C@@]12CCCN1C[C@H](O)[C@@H](O)[C@@H]2O
fold change (FC) [1]: 4.4
Activity [2]: Active
IC50 [3]: 0.24 µM
Ki [3]: 0.54 µM
IC50 [4]: 2.3 µM
Ki [4]: 1 µM
inhibition [5]: < 50%
Activity [6]: Non-toxic
inhibition at 5 µM [7]: 34%
Activity [8]: Active
inhibition [9]: < 50%
IC50 [10]: 202 µM
Ki [10]: 102 µM
Activity [11]: inactive

OC[C@]12CCCN1C[C@H](O)[C@@H](O)[C@@H]2O
fold change (FC) [1]: 4.1
Activity [2]: Active
IC50 [3]: 0.13 µM
Ki [3]: 0.09 µM
IC50 [4]: 3.6 µM
Ki [4]: 1.5 µM
inhibition [5]: < 50%
Activity [6]: Non-toxic
inhibition at 5 µM [7]: 31%
Activity [8]: Active
inhibition [9]: < 50%
IC50 [10]: 116 µM
Ki [10]: 95 µM
Activity [11]: inactive

O=C1CC[C@@]2(CO)[C@@H](O)[C@H](O)[C@H](O)CN12
fold change (FC) [12]: 8.2
IC50 [3]: 630 µM
Ki [3]: 68 µM
IC50 [4]: 7.2 µM
Ki [4]: 3.1 µM
Activity [6]: Non-toxic
Activity [13]: Active
Activity [14]: Active
inhibition [9]: < 50%
IC50 [10]: 46 µM
Ki [10]: 24 µM
IC50 [15]: 1.3 µM
Ki [15]: 0.9 µM
Activity [11]: inactive
inhibition at 2.5 µM [16]: 34%

O=C1CC[C@@]2(CO)[C@@H](O)[C@H](O)[C@@H](O)CN12
fold change (FC) [12]: 9
IC50 [3]: 130 µM
Ki [3]: 14 µM
IC50 [4]: 5.6 µM
Ki [4]: 2.4 µM
Activity [6]: Non-toxic
Activity [13]: Active
Activity [14]: Active
inhibition [9]: < 50%
IC50 [10]: 39 µM
Ki [10]: 19 µM
IC50 [15]: 0.075 µM
Ki [15]: 0.043 µM
Activity [11]: inactive
inhibition at 2.5 µM [16]: 47%

OC[C@@]12CCCN1C[C@@H](O)[C@@H](O)[C@@H]2O
fold change (FC) [1]: 3.7
Activity [2]: Active
IC50 [3]: 0.63 µM
Ki [3]: 0.44 µM
IC50 [4]: 1.2 µM
Ki [4]: 0.5 µM
inhibition [5]: < 50%
Activity [6]: Non-toxic
inhibition at 5 µM [7]: 31%
Activity [8]: Active
inhibition [9]: < 50%
IC50 [10]: 156 µM
Ki [10]: 86 µM
Activity [11]: inactive
